In ChEMBL document CHEMBL2169845 (J Med Chem, 2012) one finds IC50, Ki and Activity data, which are given here for 26 compounds.

Experiment [1] can be described thus: Cytotoxicity against human NCI-H146 cells assessed as growth inhibition after 4 days by WST-8 assay. It counts as functional, cell-based. As to conditions: NCI-H146, 96 h.
Another experiment has as its system NCI-H1417. As to the kind of experiment: Cytotoxicity against human H1417 cells assessed as growth inhibition after 4 days by WST-8 assay. It counts as functional, cell-based. As to conditions: NCI-H1417, 96 h.
Experiment [2] is described as follows: Inhibition of c-terminally truncated N-terminal 8xHis-tagged human Bcl-xL deletion mutant expressed in Escherichia coli BL21 (DE3) after 2 hrs by fluorescence polarization assay. (In general: Polarisation of emitted light reports the rotation of a fluorescent probe.)
In experiment [3] the target is T1, Apoptosis regulator Bcl-2 (Homo sapiens, UniProt P10415).
Experiment [4] deals with T1, Apoptosis regulator Bcl-2. As to the kind of experiment: Inhibition of N-terminal 6xHis-tagged human Bcl-2 expressed in Escherichia coli BL21 (DE3) after 2 hrs by fluorescence polarization assay.
Experiment [5] relates to NCI-H146. The experiment in a line: Induction of apoptosis in human NCI-H146 cells assessed as cell viability at 30 to 100 nM after 24 hrs by trypan blue exclusion assay. It counts as functional. The method, boiled down:
(§1)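 H146 cells exposed to a range of compound concentrations for 24 hr, then harvested and stained with trypan blue. Cells staining blue or looking morphologically unhealthy were scored as dead. At least 100 cells counted per sample.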

Experiment [6] relates to NCI-H146. As to the kind of experiment: Induction of apoptosis in human NCI-H146 cells assessed as cell viability after 24 hrs by trypan blue exclusion assay. The class given is functional, cell-based. Put shortly:
as §1

T1 sequence (P10415 whole entry): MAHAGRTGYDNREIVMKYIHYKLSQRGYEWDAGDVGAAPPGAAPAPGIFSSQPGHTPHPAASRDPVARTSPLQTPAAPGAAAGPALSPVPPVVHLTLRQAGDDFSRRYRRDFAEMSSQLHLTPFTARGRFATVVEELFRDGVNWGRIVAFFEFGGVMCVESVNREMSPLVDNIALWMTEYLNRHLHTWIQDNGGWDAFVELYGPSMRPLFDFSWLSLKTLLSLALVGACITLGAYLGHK

As to `Cc1c(C(=O)O)c(-c2cccc(N3CCN(c4ccc(NS(=O)(=O)c5ccc(N[C@H](CCN6CCC6)CSc6ccccc6)c(S(=O)(=O)C(F)(F)F)c5)cc4)CC3)c2)c(-c2ccc(Cl)cc2)n1C`, the IC50 in experiment [1] is 86 nM; with NCI-H1417, 126 nM; in experiment [2] it was 16.5 nM; in experiment [4], 7.5 nM. The compound further came in with a Ki in experiment [3] of 1.7 nM.

In turn, `Cc1c(C(=O)NCCCN2CCN(C)CC2)c(-c2cccc(N3CCN(c4ccc(NS(=O)(=O)c5ccccc5)cc4)CC3)c2)c(-c2ccc(Cl)cc2)n1C` showed an IC50 in experiment [2] of 3730 nM.

In experiment [2], `Cc1c(C(=O)NCCCN2CCN(C)CC2)c(-c2cccc(N3CCN(c4ccc(NS(=O)(=O)c5cccc(C(C)(C)C)c5)cc4)CC3)c2)c(-c2ccc(Cl)cc2)n1C` returned a half-maximal inhibitory concentration (IC50) of 744 nM.

On to `Cc1c(C(=O)NCCCN2CCN(C)CC2)c(-c2cccc(N3CCN(c4ccc(NS(=O)(=O)c5cccc(S(=O)(=O)C6CC6)c5)cc4)CC3)c2)c(-c2ccc(Cl)cc2)n1C`, for which the IC50 in experiment [2] stood at 1040 nM.

In experiment [2], `Cc1c(C(=O)NCCCN2CCN(C)CC2)c(-c2cccc(N3CCN(c4ccc(NS(=O)(=O)c5cccc(Br)c5)cc4)CC3)c2)c(-c2ccc(Cl)cc2)n1C` returned an IC50 of 499 nM.

As for `Cc1c(C(=O)NCCCN2CCN(C)CC2)c(-c2cccc(N3CCN(c4ccc(NS(=O)(=O)c5cccc(S(C)(=O)=O)c5)cc4)CC3)c2)c(-c2ccc(Cl)cc2)n1C`, the IC50 in experiment [2] amounted to 1920 nM.

Turning to `Cc1c(C(=O)NCCCN2CCN(C)CC2)c(-c2cccc(N3CCN(c4ccc(NS(=O)(=O)c5cccc(F)c5)cc4)CC3)c2)c(-c2ccc(Cl)cc2)n1C`, the IC50 in experiment [2] was 1310 nM.

Regarding `CCc1cccc(S(=O)(=O)Nc2ccc(N3CCN(c4cccc(-c5c(C(=O)NCCCN6CCN(C)CC6)c(C)n(C)c5-c5ccc(Cl)cc5)c4)CC3)cc2)c1`, the IC50 in experiment [2] worked out at 1950 nM.

`Cc1c(C(=O)NCCCN2CCN(C)CC2)c(-c2cccc(N3CCN(c4ccc(NS(=O)(=O)c5cccc(OC(F)(F)F)c5)cc4)CC3)c2)c(-c2ccc(Cl)cc2)n1C` registered an IC50 in experiment [2] of 1650 nM.

The compound `Cc1cccc(S(=O)(=O)Nc2ccc(N3CCN(c4cccc(-c5c(C(=O)NCCCN6CCN(C)CC6)c(C)n(C)c5-c5ccc(Cl)cc5)c4)CC3)cc2)c1` gave an IC50 in experiment [2] of 1990 nM.

Turning to `CCOc1cccc(S(=O)(=O)Nc2ccc(N3CCN(c4cccc(-c5c(C(=O)NCCCN6CCN(C)CC6)c(C)n(C)c5-c5ccc(Cl)cc5)c4)CC3)cc2)c1`, it took 3650 nM to reach half-maximal inhibition in experiment [2] (IC50).

For the compound `CCCCn1c(C)c(C(=O)O)c(-c2cccc(N3CCN(c4ccc(NS(=O)(=O)c5ccc(N[C@H](CCN6CCC(O)CC6)CSc6ccccc6)c(S(=O)(=O)C(F)(F)F)c5)cc4)CC3)c2)c1-c1ccc(Cl)cc1`, the IC50 is 128 nM in experiment [1], 97 nM in the experiment with NCI-H1417, 6.3 nM in experiment [2] and 78.2 nM in experiment [4]. Further, the Ki in experiment [3] came to 20 nM.

Consider `Cc1c(C(=O)O)c(-c2cccc(N3CCN(c4ccc(NS(=O)(=O)c5ccc(N[C@H](CCN6CC(O)C6)CSc6ccccc6)c(S(=O)(=O)C(F)(F)F)c5)cc4)CC3)c2)c(-c2ccc(Cl)cc2)n1C`, for which the IC50 in experiment [1] came to 241 nM; in the experiment on NCI-H1417, 299 nM; in experiment [2] it was 10.5 nM; in experiment [4] it was 7.7 nM. Besides, the affinity in experiment [3] corresponds to a Ki of 1.7 nM.

`Cc1c(C(=O)O)c(-c2cccc(N3CCN(c4ccc(NS(=O)(=O)c5ccc(N[C@H](CCN6CCCC6)CSc6ccccc6)c(S(=O)(=O)C(F)(F)F)c5)cc4)CC3)c2)c(-c2ccc(Cl)cc2)n1C`: the IC50 in experiment [1] worked out at 87 nM; in the experiment on NCI-H1417 it was 106 nM; in experiment [2], 10.7 nM; in experiment [4] it was 8.3 nM. The Ki in experiment [3] is 1.8 nM.

With `Cc1c(C(=O)O)c(-c2cccc(N3CCN(c4ccc(NS(=O)(=O)c5ccc(N[C@H](CCN6CCOCC6)CSc6ccccc6)c(S(=O)(=O)C(F)(F)F)c5)cc4)CC3)c2)c(-c2ccc(Cl)cc2)n1C`, the IC50 in experiment [2] was found to be 10.8 nM; in experiment [4] it was 55.2 nM. In addition, the Ki in experiment [3] is 14.1 nM.

Consider `Cc1c(C(=O)NCCCN2CCN(C)CC2)c(-c2cccc(N3CCN(c4ccc(NS(=O)(=O)c5cccc(OC(C)C)c5)cc4)CC3)c2)c(-c2ccc(Cl)cc2)n1C`, for which 1050 nM corresponded to half-maximal inhibition in experiment [2] (IC50).

`Cc1c(C(=O)O)c(-c2cccc(N3CCN(c4ccc(NS(=O)(=O)c5ccc(N[C@H](CCN6CCC(C)(O)CC6)CSc6ccccc6)c(S(=O)(=O)C(F)(F)F)c5)cc4)CC3)c2)c(-c2ccc(Cl)cc2)n1C`: the IC50 came out at 171 nM in experiment [1], 179 nM with NCI-H1417, 21.8 nM in experiment [2] and 18.6 nM in experiment [4]. In experiment [3], the affinity corresponds to a Ki of 4.6 nM.

With `Cc1c(C(=O)NCCCN2CCN(C)CC2)c(-c2cccc(N3CCN(c4ccc(NS(=O)(=O)c5cccc([N+](=O)[O-])c5)cc4)CC3)c2)c(-c2ccc(Cl)cc2)n1C`, 131 nM corresponded to half-maximal inhibition in experiment [2] (IC50).

In the case of `CCCn1c(C)c(C(=O)O)c(-c2cccc(N3CCN(c4ccc(NS(=O)(=O)c5ccc(N[C@H](CCN6CCC(O)CC6)CSc6ccccc6)c(S(=O)(=O)C(F)(F)F)c5)cc4)CC3)c2)c1-c1ccc(Cl)cc1`, the IC50 was 128 nM in experiment [1], 105 nM in the experiment on NCI-H1417, 8.2 nM in experiment [2] and 30.1 nM in experiment [4]. Besides, the Ki in experiment [3] was 7.5 nM.

For the compound `CCS(=O)(=O)c1cccc(S(=O)(=O)Nc2ccc(N3CCN(c4cccc(-c5c(C(=O)NCCCN6CCN(C)CC6)c(C)n(C)c5-c5ccc(Cl)cc5)c4)CC3)cc2)c1`, in experiment [2], 954 nM corresponded to half-maximal inhibition (IC50).

In the case of `CN(C)CC[C@H](CSc1ccccc1)Nc1ccc(S(=O)(=O)NC(=O)c2ccc(N3CCN(Cc4ccccc4-c4ccc(Cl)cc4)CC3)cc2)cc1[N+](=O)[O-]` [ABT 737], the Activity in the experiment on NCI-H146 [5] was >50%; with NCI-H146 [6], “Dose-dependent effect”.

As to `Cc1c(C(=O)O)c(-c2cccc(N3CCN(c4ccc(NS(=O)(=O)c5ccc(N[C@H](CCN(C)C)CSc6ccccc6)c(S(=O)(=O)C(F)(F)F)c5)cc4)CC3)c2)c(-c2ccc(Cl)cc2)n1C`, the IC50 in experiment [2] was 5.1 nM; in experiment [4], 9.2 nM. Besides, the Ki in experiment [3] amounted to 2.1 nM.

For the compound `Cc1c(C(=O)NCCCN2CCN(C)CC2)c(-c2cccc(N3CCN(c4ccc(NS(=O)(=O)c5cccc(Cl)c5)cc4)CC3)c2)c(-c2ccc(Cl)cc2)n1C`, in experiment [2], the IC50 was determined as 1060 nM.

As for `COc1cccc(S(=O)(=O)Nc2ccc(N3CCN(c4cccc(-c5c(C(=O)NCCCN6CCN(C)CC6)c(C)n(C)c5-c5ccc(Cl)cc5)c4)CC3)cc2)c1`, in experiment [2], half-maximal inhibition (IC50) was put at 2160 nM.

For `Cc1c(C(=O)O)c(-c2cccc(N3CCN(c4ccc(NS(=O)(=O)c5ccc(N[C@H](CCN6CCCCC6)CSc6ccccc6)c(S(=O)(=O)C(F)(F)F)c5)cc4)CC3)c2)c(-c2ccc(Cl)cc2)n1C`, the IC50 in experiment [1] was found to be 133 nM; in the experiment on NCI-H1417 it was 171 nM; in experiment [2] it was 12.1 nM; in experiment [4] it was 15.6 nM. The same compound showed an inhibitory constant (Ki) in experiment [3] of 3.8 nM.

As for `Cc1c(C(=O)O)c(-c2cccc(N3CCN(c4ccc(NS(=O)(=O)c5ccc(N[C@H](CCN(C)C)CSc6ccccc6)c([N+](=O)[O-])c5)cc4)CC3)c2)c(-c2ccc(Cl)cc2)n1C`, the Ki in experiment [3] is < 1 nM.

The IC50 is the concentration that inhibits the measured activity by half. For orientation: Ki means a dissociation constant, usually derived from enzyme kinetics or from competition with a known ligand. Higher therefore signals lower affinity.
